Source: ChEMBL document CHEMBL1799931, “Synthesis, evaluation and metabolic studies of radiotracers containing a 4-(4-[18F]-fluorobenzyl)piperidin-1-yl moiety for the PET imaging of NR2B NMDA receptors” (Eur J Med Chem, 2011)

Tests used:
Muscle tissue = assay: Biodistribution in Sprague-Dawley rat muscle at 3.2 to 18.6 MBq, iv after 120 mins by micro PET analysis; type: ADME, organism-based; details: in vivo, 2 h
Method in brief: (§1)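 Male Sprague-Dawley rats (235-310 g) under isoflurane got 18F radiotracer (3.2-18.6 MBq) by tail-vein catheter, n = 3. Dynamic microPET scan for 120 min, then ex vivo tissue counting at 120 min post-injection. Values are %ID/g ± SEM.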

[1] = Biodistribution in Sprague-Dawley rat fat at 3.2 to 18.6 MBq, iv after 120 mins by micro PET analysis; type: ADME, organism-based, Adipose tissue; details: in vivo, 2 h; method in brief: as §1
Brain = assay: Biodistribution in Sprague-Dawley rat brain at 3.2 to 18.6 MBq, iv after 120 mins by micro PET analysis; type: ADME, organism-based; details: in vivo, 2 h; method in brief: as §1
Bone = assay: Biodistribution in Sprague-Dawley rat bone at 3.2 to 18.6 MBq, iv after 120 mins by micro PET analysis; type: ADME, organism-based, Bone element; details: in vivo, 2 h; method in brief: as §1
Rattus norvegicus [2] = assay: Biodistribution in Sprague-Dawley rat cartilage at 3.2 to 18.6 MBq, iv after 120 mins by micro PET analysis; type: ADME, organism-based, Cartilage tissue; details: in vivo, 2 h; method in brief: as §1
Thymus = assay: Biodistribution in Sprague-Dawley rat thymus at 3.2 to 18.6 MBq, iv after 120 mins by micro PET analysis; type: ADME, organism-based; details: in vivo, 2 h; method in brief: as §1
[3] = Metabolic stability in Sprague-Dawley rat plasma assessed as half life by radio thin layer chromatography analysis; type: ADME, cell-free
Method in brief: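 Anesthetized male Sprague-Dawley rats (235-330 g) given radiotracer (3.2-15.1 MBq). Femoral arterial blood was sampled over 90 min and plasma gamma-counted. Plasma was diluted with acetonitrile, centrifuged and run on silica radio-TLC with cold reference, giving parent and radiometabolite fractions.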

Lung = assay: Biodistribution in Sprague-Dawley rat lung at 3.2 to 18.6 MBq, iv after 120 mins by micro PET analysis; type: ADME, organism-based; details: in vivo, 2 h; method in brief: as §1
Heart = assay: Biodistribution in Sprague-Dawley rat heart at 3.2 to 18.6 MBq, iv after 120 mins by micro PET analysis; type: ADME, organism-based; details: in vivo, 2 h; method in brief: as §1
Pancreas = assay: Biodistribution in Sprague-Dawley rat pancreas at 3.2 to 18.6 MBq, iv after 120 mins by micro PET analysis; type: ADME, organism-based; details: in vivo, 2 h; method in brief: as §1
Liver [4] = assay: Biodistribution in Sprague-Dawley rat liver at 3.2 to 18.6 MBq, iv after 120 mins by micro PET analysis; type: ADME, organism-based; details: in vivo, 2 h; method in brief: as §1
Spleen = assay: Biodistribution in Sprague-Dawley rat spleen at 3.2 to 18.6 MBq, iv after 120 mins by micro PET analysis; type: ADME, organism-based; details: in vivo, 2 h; method in brief: as §1
Kidney = assay: Biodistribution in Sprague-Dawley rat kidney at 3.2 to 18.6 MBq, iv after 120 mins by micro PET analysis; type: ADME, organism-based; details: in vivo, 2 h; method in brief: as §1
[5] = Biodistribution in Sprague-Dawley rat urine at 3.2 to 18.6 MBq, iv after 120 mins by micro PET analysis; type: ADME, organism-based; details: in vivo, 2 h; method in brief: as §1
Rattus norvegicus [6] = assay: Biodistribution in Sprague-Dawley rat bladder at 3.2 to 18.6 MBq, iv after 120 mins by micro PET analysis; type: ADME, organism-based, Urinary bladder; details: in vivo, 2 h; method in brief: as §1
Intestine = assay: Biodistribution in Sprague-Dawley rat intestine at 3.2 to 18.6 MBq, iv after 120 mins by micro PET analysis; type: ADME, organism-based; details: in vivo, 2 h; method in brief: as §1
Hippocampus = assay: Biodistribution in Sprague-Dawley rat hippocampus at 3.2 to 18.6 MBq, iv after 120 mins by micro PET analysis; details: in vivo, 2 h
Cerebellum = assay: Biodistribution in Sprague-Dawley rat cerebellum at 3.2 to 18.6 MBq, iv after 120 mins by micro PET analysis; details: in vivo, 2 h
Mus musculus = assay: Analgesic activity in po dosed mouse assessed as licking behavior measured after 20 to 25 mins by formalin test; type: functional, organism-based
[7] = target: Glutamate NMDA receptor; GRIN1/GRIN2A (Homo sapiens) (UniProt Q05586+Q12879); assay: Antagonist activity against NR1a/NR2A receptor transfected in human HEK293 cells assessed as inhibition of NMDA-induced Ca2+ influx at 10 uM; type: functional, cell-based
Method in brief: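 HEK293 cells co-transfected 1:1 with NR1-1a plus NR2A-GFP or NR2B-GFP, D-APV (100 µM) after transfection, used at 24 h. Cells loaded with Fura-2/AM 45 min at 37 °C, then held in HBBSS with glycine, pH 7.45, at room temperature under perfusion. NMDA 100 µM for 30 s; ligands applied 60 s before and during.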

[8] = target: T1, Glutamate NMDA receptor; GRIN1/GRIN2B (Homo sapiens, UniProt Q05586+Q13224); assay: Antagonist activity against NR1a/NR2B receptor transfected in human HEK293 cells assessed as inhibition of NMDA-induced Ca2+ influx; type: functional, cell-based
T1 sequence (Q13224 whole entry, other chains not shown): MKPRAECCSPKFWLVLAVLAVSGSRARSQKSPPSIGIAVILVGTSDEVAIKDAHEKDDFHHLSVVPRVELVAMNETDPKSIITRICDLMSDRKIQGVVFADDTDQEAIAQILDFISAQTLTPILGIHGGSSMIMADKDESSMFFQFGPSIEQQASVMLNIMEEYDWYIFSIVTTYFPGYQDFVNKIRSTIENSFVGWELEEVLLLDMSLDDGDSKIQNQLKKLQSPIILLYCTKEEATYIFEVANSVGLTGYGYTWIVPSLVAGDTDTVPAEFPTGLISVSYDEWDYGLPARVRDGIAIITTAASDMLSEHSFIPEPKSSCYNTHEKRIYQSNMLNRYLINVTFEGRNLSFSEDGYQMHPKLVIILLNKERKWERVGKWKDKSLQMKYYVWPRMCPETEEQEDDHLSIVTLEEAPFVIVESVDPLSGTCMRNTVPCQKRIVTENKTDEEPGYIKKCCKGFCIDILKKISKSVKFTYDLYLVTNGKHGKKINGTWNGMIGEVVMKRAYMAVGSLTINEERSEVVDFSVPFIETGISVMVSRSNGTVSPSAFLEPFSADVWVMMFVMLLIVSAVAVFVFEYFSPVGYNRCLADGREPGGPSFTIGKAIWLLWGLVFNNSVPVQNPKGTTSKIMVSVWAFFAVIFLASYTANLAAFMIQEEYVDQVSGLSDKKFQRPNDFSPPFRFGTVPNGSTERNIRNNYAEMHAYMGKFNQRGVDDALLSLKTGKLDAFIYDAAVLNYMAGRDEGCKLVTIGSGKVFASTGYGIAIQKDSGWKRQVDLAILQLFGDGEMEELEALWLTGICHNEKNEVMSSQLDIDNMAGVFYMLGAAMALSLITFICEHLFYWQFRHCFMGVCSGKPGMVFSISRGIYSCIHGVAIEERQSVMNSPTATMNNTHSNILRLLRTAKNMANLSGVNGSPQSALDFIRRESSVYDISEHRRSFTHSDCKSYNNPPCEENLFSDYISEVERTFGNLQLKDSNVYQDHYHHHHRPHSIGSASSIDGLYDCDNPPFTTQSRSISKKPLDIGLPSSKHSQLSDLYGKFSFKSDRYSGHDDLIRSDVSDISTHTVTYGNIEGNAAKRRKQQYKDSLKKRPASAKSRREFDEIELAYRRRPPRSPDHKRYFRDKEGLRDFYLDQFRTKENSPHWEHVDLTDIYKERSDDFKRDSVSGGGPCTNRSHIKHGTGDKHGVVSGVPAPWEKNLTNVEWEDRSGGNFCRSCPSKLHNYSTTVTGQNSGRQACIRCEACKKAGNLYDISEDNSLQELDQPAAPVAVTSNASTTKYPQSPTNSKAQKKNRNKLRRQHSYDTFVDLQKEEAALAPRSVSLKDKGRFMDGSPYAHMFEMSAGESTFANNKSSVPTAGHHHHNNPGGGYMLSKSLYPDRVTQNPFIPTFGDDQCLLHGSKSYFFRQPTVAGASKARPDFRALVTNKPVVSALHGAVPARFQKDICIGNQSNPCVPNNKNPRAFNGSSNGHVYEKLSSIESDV

[9] = target: T1, Glutamate NMDA receptor; GRIN1/GRIN2B; assay: Antagonist activity at human NR1a/NR2B receptor expressed in mouse fibroblast LMTK cells assessed as inhibition of Glu/Gly induced Ca2+ influx; type: functional, cell-based
[10] = target: T1, Glutamate NMDA receptor; GRIN1/GRIN2B; assay: Displacement of [3H]-Ro-256981 from recombinant NR1/NR2B receptor; type: protein-complex assay
Plasma [11] = assay: Metabolic stability of the compound in rat plasma after 30 mins; type: ADME, cell-free; details: 0.5 h
Method in brief: (§2)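 Rat plasma or liver homogenate (0.450 mL) spiked with ligand at 5-200 mg/L. Samples were deproteinized with acetonitrile immediately or after 30 min at 37 °C, then analysed by HPLC in triplicate injections.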

Liver [12] = assay: Metabolic stability of the compound in rat liver homogenate after 30 mins; type: ADME, tissue-based; details: tissue homogenate, 0.5 h; method in brief: as §2
[13] = Metabolic stability in Sprague-Dawley rat assessed as unmetabolized parent compound in urine at 10 mg/kg, iv after 1 hr by MS/MS analysis; type: ADME, organism-based; design: dose 10 mg/kg, route intravenous; details: in vivo
Method in brief: (§3)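 Two anesthetized male Sprague-Dawley rats got 10 mg/kg in sterile water by tail vein; two controls got sterile water at 1 mL/kg. Rats were kept awake 1 h, then decapitated. Plasma and urine went to LC-MS/MS, full scans compared with control.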

Plasma [14] = assay: Metabolic stability in Sprague-Dawley rat assessed as unmetabolized parent compound in plasma at 10 mg/kg, iv after 1 hr by MS/MS analysis; type: ADME, organism-based; design: dose 10 mg/kg, route intravenous; details: in vivo; method in brief: as §3
[15] = Inhibition of alpha-adrenergic receptor
[16] = target: Voltage-gated inwardly rectifying potassium channel KCNH2 (Homo sapiens, UniProt Q12809); assay: Inhibition of human ERG potassium channel
Sequence of Voltage-gated inwardly rectifying potassium channel KCNH2 (Q12809 whole entry): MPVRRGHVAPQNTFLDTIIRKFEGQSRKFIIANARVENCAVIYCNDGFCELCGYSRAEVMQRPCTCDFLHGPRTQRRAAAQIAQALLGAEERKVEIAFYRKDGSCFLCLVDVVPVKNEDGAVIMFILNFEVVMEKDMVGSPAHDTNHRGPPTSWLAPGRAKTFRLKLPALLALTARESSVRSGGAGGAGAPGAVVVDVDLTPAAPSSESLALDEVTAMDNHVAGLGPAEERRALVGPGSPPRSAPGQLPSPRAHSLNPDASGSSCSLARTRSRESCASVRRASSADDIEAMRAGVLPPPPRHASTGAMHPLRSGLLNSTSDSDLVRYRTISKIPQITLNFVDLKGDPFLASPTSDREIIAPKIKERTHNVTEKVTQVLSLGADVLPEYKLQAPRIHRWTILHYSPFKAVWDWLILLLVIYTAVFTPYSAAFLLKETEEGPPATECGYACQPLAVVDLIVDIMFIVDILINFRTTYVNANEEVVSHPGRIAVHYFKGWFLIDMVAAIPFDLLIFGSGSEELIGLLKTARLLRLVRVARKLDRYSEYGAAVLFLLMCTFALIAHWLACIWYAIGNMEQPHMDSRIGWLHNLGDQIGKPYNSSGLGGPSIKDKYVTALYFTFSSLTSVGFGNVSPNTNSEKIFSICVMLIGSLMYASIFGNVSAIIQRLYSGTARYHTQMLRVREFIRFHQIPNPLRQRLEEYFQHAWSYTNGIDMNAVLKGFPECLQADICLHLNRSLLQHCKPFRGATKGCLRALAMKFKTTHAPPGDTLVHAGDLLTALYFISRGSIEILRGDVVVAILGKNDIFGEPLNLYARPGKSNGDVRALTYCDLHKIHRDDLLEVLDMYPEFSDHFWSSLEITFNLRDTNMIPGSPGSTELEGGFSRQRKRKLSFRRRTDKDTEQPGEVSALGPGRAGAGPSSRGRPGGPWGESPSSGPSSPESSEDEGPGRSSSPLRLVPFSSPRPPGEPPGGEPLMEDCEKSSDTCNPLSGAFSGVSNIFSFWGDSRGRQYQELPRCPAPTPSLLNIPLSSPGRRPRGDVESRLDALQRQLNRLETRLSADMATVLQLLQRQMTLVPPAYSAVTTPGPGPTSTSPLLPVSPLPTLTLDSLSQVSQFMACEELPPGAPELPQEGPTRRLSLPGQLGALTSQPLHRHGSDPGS

## O=C(Nc1ccc2[nH]c(=O)oc2c1)C(=O)N1CCC(Cc2ccc([18F])cc2)CC1
Muscle tissue
  Drug uptake: 0.069 % ID/g
[1]
  Drug uptake: 0.056 % ID/g
Brain
  Drug uptake: 0.054 % ID/g
Bone
  Drug uptake: 0.397 % ID/g
Rattus norvegicus [2]
  Drug uptake: 0.776 % ID/g
Thymus
  Drug uptake: 0.057 % ID/g
[3]
  half-life: 50 min
Lung
  Drug uptake: 0.132 % ID/g
Heart
  Drug uptake: 0.076 % ID/g
Pancreas
  Drug uptake: 0.08 % ID/g
Liver [4]
  Drug uptake: 1.365 % ID/g
Spleen
  Drug uptake: 0.169 % ID/g
Kidney
  Drug uptake: 0.377 % ID/g
[5]
  Drug uptake: 3.237 % ID/g
Rattus norvegicus [6]
  Drug uptake: 0.175 % ID/g
Intestine
  Drug uptake: 0.107 % ID/g
Hippocampus
  Drug uptake: 0.064 % ID/g
Cerebellum
  Drug uptake: 0.046 % ID/g

## O=C(Nc1ccc2nc(O)oc2c1)C(=O)N1CCC(Cc2ccc(F)cc2)CC1 [RADIPRODIL]
Mus musculus; Mus musculus, po, read-out: ED50
  ED50: 7.7 mg/kg
[7]
  inhibition: 10.1%

## CS(=O)(=O)Nc1ccc2[nH]c(CN3CCC(Cc4ccc(F)cc4)CC3)nc2c1
[8]
  IC50: 57.7 nM

## CS(=O)(=O)Nc1ccc2nc(CN3CCC(Cc4ccccc4)CC3)[nH]c2c1
[9]
  IC50: 1.4 nM
[8]
  IC50: 50.3 nM

## O=C(Nc1ccc2[nH]c(=O)[nH]c2c1)C(=O)N1CCC(Cc2ccccc2)CC1
[10]
  IC50: 8 nM

## O=C(Nc1ccc2nc(O)sc2c1)C(=O)N1CCC(Cc2ccccc2)CC1
Mus musculus
  ED50: 0.5 mg/kg

## O=C(Nc1ccc2[nH]c(=O)oc2c1)C(=O)N1CCC(Cc2ccc(F)cc2)CC1 [RADIPRODIL]
[10]
  IC50: 6 nM
[8]
  IC50: 69.9 nM
Plasma [11]
  Stability: Stable
Liver [12]
  Stability: Stable

## Fc1ccc(CC2CCNCC2)cc1
[13]
  Stability: Unstable
Plasma [14]
  Stability: Unstable

## Oc1ccc2[nH]c(CN3CCC(Cc4ccc(F)cc4)CC3)nc2c1
[15]
  IC50: 620 nM
[16]
  IP: 500 nM
[8]
  IC50: 47.3 nM
[7]
  inhibition: 10.5%
Plasma [11]
  Stability: Stable
Liver [12]
  Stability: Stable
